Results from different studies.
Lines come from different studies, so protocols differ.

| Compound | target | read-out | action | method | tested at | inhibition [%] |
| --- | --- | --- | --- | --- | --- | --- |
| C#Cc1n[nH]c2c(-c3cn([C@@H](C)c4ccccc4)c(=O)[nH]c3=O)cc(F)cc12 | Cyclin-dependent kinase 1, with cyclin B (CDK1, Homo sapiens, UniProt P06493) | enzyme activity | inhibitor | – | 0.1 µM | 5.9 |
| COc1ccc(S(=O)(=O)N(CC(=O)NO)CC(C)C)cc1 | Stromelysin-2 (Homo sapiens, UniProt P09238) | enzyme activity | inhibitor | – | 1 µM | 63 |
| Cc1ncc(C)n2nc(/C=C/c3nc(N4CCCC4)cc(N4CCOCC4)n3)nc12 | C-X-C chemokine receptor type 4 (CXCR4, Homo sapiens, UniProt P61073) | cell-free assay | – | – | 10 µM | -8 |
| N=C(N)c1ccc2cc(OC(=O)c3ccc(N=C(N)N)cc3)ccc2c1 | Dipeptidyl peptidase 4 (DPP4, Homo sapiens, UniProt P27487) | enzyme activity | inhibitor | – | 10 µM | 18 |
| Cn1cc(-c2cc(F)cc(N3CCn4c(cc5c4CCCC5)C3=O)c2CO)cc(Nc2ccc(N3CCN(C4COC4)CC3)cn2)c1=O | Serine/threonine-protein kinase Sgk2 (SGK2, Homo sapiens, UniProt Q9HBY8) | enzyme activity | inhibitor | – | 0.1 µM | 12 |
| C=CCn1c2cc(OC(=O)CCCCN3CCN(Cc4cccc(Cl)c4)CC3)ccc2c2ccnc(C)c21 | Acetylcholinesterase (ACHE, Homo sapiens, UniProt P22303) | enzyme activity | inhibitor | Ellman | 1 µM | 48.1 |
| N#C[C@@H]1CC(F)(F)CN1C(=O)CNC(=O)c1ccnc2ccccc12 | Prolyl endopeptidase FAP (FAP, Homo sapiens, UniProt Q12884) | enzyme activity | inhibitor | – | 0.1 µM | 100 |
| Cn1cc(-c2cccc(N3CCc4c(sc5c4CC(C)(C)C5)C3=O)c2CO)cc(Nc2ccncn2)c1=O | 5'-AMP-activated protein kinase catalytic subunit alpha-2 (PRKAA2, Homo sapiens, UniProt P54646) | enzyme activity | inhibitor | – | 1 µM | 5 |
| C#Cc1n[nH]c2c(-c3cn([C@@H](C)c4ccccn4)c(=O)[nH]c3=O)cc(F)cc12 | Proto-oncogene tyrosine-protein kinase Src (SRC, Homo sapiens, UniProt P12931) | enzyme activity | inhibitor | – | 0.1 µM | 12.9 |
